Each block holds one molecule with its values, some of them ahead of it. Calls of active or inactive are those of the source. The rule behind the calls is not given here.
Legend:
IMR-32 [1] = assay: Evaluated in vitro for the inhibition of Adenosine (ADO) phosphorylation in intact IMR-32 human neuroblastoma cells.; type: functional, cell-based
Outline: (§1)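 IMR-32 human neuroblastoma cells were preincubated 10 min with compound (10^-11 to 10^-4 M), then given [U-14C]ADO (added as a 2 μM solution) for 20 min. Buffer was aspirated and cells were snap-frozen in liquid nitrogen, then thawed 20 min at room temperature. Supernatant was spotted on DE-81 disks, washed and counted by scintillation.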

Rattus norvegicus [2] = species on record: Rattus norvegicus; assay: Antihyperalgesic effect in the carrageenan induced thermal hyperalgesia model; type: functional
Adenosine kinase = Adenosine kinase (Rattus norvegicus, UniProt Q64640); assay: Evaluated in vitro for inhibitory activity against Adenosine kinase (AK)
Adenosine kinase, sequence (Q64640 whole entry): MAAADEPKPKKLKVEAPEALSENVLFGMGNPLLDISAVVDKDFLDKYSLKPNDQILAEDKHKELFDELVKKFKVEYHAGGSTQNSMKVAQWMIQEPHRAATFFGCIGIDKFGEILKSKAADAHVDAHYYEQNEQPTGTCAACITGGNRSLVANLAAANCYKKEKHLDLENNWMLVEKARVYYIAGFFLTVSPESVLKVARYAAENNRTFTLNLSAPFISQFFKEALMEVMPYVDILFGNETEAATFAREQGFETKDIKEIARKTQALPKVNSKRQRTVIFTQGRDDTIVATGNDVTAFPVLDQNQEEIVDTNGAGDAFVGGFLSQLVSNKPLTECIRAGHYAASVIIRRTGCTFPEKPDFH
Outline: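 Rat brain cytosol was the adenosine kinase source. The mix held 64 mM Tris-HCl pH 7.5, 0.2 mM MgCl2, 1 mM ATP and 0.2 μM [U-14C]ADO or [2-3H]ADO, incubated 15 min at 23 °C. Aliquots were spotted onto DE-81 anion-exchange disks, washed in 2 mM ammonium formate, rinsed and dried. Bound radioactivity was counted by scintillation.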

Rattus norvegicus [3] = assay: Nociceptive paw flinching in rats assessed 30 min following an intraplantar injection of 5% formalin into the right hind paw.; NA=not active uM/Kg; type: functional, organism-based
Outline: (§2)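 Rats received an intraplantar injection of 5% formalin (50 μL) into the right hindpaw, and nociceptive flinching was scored 30 min afterward. Data are mean ± SEM, n = 6-8 per dose group.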

IMR-32 [4] = assay: Evaluated in vitro for the inhibition of Adenosine (ADO) phosphorylation in intact cells.; type: functional, cell-based; settings: Homo sapiens; outline: as §1
Rattus norvegicus [5] = species on record: Rattus norvegicus; assay: Nociceptive paw flinching in rats assessed 30 min following an intraplantar injection of 5% formalin into the right hind paw.; type: functional; settings: 0.5 h; outline: as §2
Rattus norvegicus [6] = assay: Antihyperalgesic effect in the carrageenan induced thermal hyperalgesia model uM/Kg; type: functional, organism-based
Rattus norvegicus [7] = assay: Nociceptive paw flinching in rats assessed 30 min following an intraplantar injection of 5% formalin into the right hind paw; NA=not active uM/Kg; type: functional, organism-based; outline: as §2

- IC50 (IMR-32 [4]): 515 nM
- IC50 (Adenosine kinase): 90 nM
Compound: CN(Cc1ccc(Br)cc1)c1c(N)ncnc1C#Cc1ccc(N2CCOCC2)nc1

- IC50 (IMR-32 [4]): 725 nM
- IC50 (Adenosine kinase): 5 nM
Compound: CN(Cc1cccc(Br)c1)c1c(N)ncnc1C#Cc1ccc(N2CCOCC2)nc1

- IC50 (IMR-32 [1]): 1000 nM
- IC50 (Adenosine kinase): 22 nM
Compound: Nc1ncnc(C#Cc2ccc(N3CCOCC3)nc2)c1Cc1cccc(Br)c1

- IC50 (IMR-32 [4]): 580 nM
- IC50 (Adenosine kinase): 3.5 nM
Compound: Nc1ncnc(C#Cc2ccc(N3CCOCC3)nc2)c1CCCc1cccc(Br)c1

- IC50 (IMR-32 [1]): 100 nM
- IC50 (Adenosine kinase): 15 nM
Compound: CN(Cc1ccccc1Cl)c1c(N)ncnc1C#Cc1ccc(N2CCOCC2)nc1
- ED50 (Rattus norvegicus [2]): 3 µmol/kg
- ED50 (Rattus norvegicus [5]): 10 µmol/kg

- IC50 (IMR-32 [4]): 360 nM
- IC50 (Adenosine kinase): 106 nM
Compound: CN(Cc1ccc(Cl)cc1)c1c(N)ncnc1C#Cc1ccc(N2CCOCC2)nc1

- IC50 (IMR-32 [4]): 225 nM
- IC50 (Adenosine kinase): 22 nM
Compound: CN(Cc1cccc(Cl)c1)c1c(N)ncnc1C#Cc1ccc(N2CCOCC2)nc1
- NA (Rattus norvegicus [6]): inactive
- NA (Rattus norvegicus [3]): inactive

- IC50 (IMR-32 [1]): 124 nM
- IC50 (Adenosine kinase): 30 nM
Compound: CN(Cc1ccccc1)c1c(N)ncnc1C#Cc1ccc(N2CCOCC2)nc1
- ED50 (Rattus norvegicus [2]): 10 µmol/kg
- ED50 (Rattus norvegicus [5]): 10 µmol/kg

- IC50 (IMR-32 [1]): 280 nM
- IC50 (Adenosine kinase): 28 nM
Compound: CN(c1cccc(Br)c1)c1c(N)ncnc1C#Cc1ccc(N2CCOCC2)nc1

- IC50 (IMR-32 [1]): 94 nM
- IC50 (Adenosine kinase): 6 nM
Compound: Cc1ccccc1CN(C)c1c(N)ncnc1C#Cc1ccc(N2CCOCC2)nc1
- NA (Rattus norvegicus [6]): inactive
- NA (Rattus norvegicus [7]): inactive

The remaining lines, values behind:

Compound: CN(Cc1ccccc1)Cc1c(N)ncnc1C#Cc1ccc(N2CCOCC2)nc1
- IC50 (IMR-32 [1]): 118 nM
- ED50 (Rattus norvegicus [2]): 5 µmol/kg
- IC50 (Adenosine kinase): 2 nM
- NA (Rattus norvegicus [3]): inactive

Compound: Nc1ncnc(C#Cc2ccc(N3CCOCC3)nc2)c1CN1CCc2ccccc2C1
- IC50 (IMR-32 [1]): 1000 nM
- IC50 (Adenosine kinase): 40 nM

Compound: Nc1ncnc(C#Cc2ccc(N3CCOCC3)nc2)c1CCCc1ccncc1
- IC50 (IMR-32 [1]): 46 nM
- ED50 (Rattus norvegicus [2]): 46 µmol/kg
- IC50 (Adenosine kinase): 4 nM
- NA (Rattus norvegicus [3]): inactive

Compound: Nc1ncnc(C#Cc2ccc(N3CCOCC3)nc2)c1CCCc1ccc(Br)cc1
- IC50 (IMR-32 [4]): 565 nM
- IC50 (Adenosine kinase): 2 nM

Compound: Nc1ncnc(C#Cc2ccc(N3CCOCC3)nc2)c1CCCc1ccccc1Cl
- IC50 (IMR-32 [4]): 188 nM
- IC50 (Adenosine kinase): 2.5 nM

Compound: Nc1ncnc(C#Cc2ccc(N3CCOCC3)nc2)c1CCCc1ccccc1
- IC50 (IMR-32 [1]): 70 nM
- ED50 (Rattus norvegicus [2]): > 30 µmol/kg
- ED50 (Rattus norvegicus [5]): 8 µmol/kg
- IC50 (Adenosine kinase): 2.5 nM

Compound: CN(Cc1ccccc1C(F)(F)F)c1c(N)ncnc1C#Cc1ccc(N2CCOCC2)nc1
- IC50 (IMR-32 [4]): 276 nM
- IC50 (Adenosine kinase): 40 nM

Compound: CN(Cc1ccccc1Cl)Cc1c(N)ncnc1C#Cc1ccc(N2CCOCC2)nc1
- IC50 (IMR-32 [1]): 146 nM
- ED50 (Rattus norvegicus [2]): > 30 µmol/kg
- ED50 (Rattus norvegicus [5]): 30 µmol/kg
- IC50 (Adenosine kinase): 5 nM

Compound: Nc1ncnc(C#Cc2ccc(N3CCOCC3)nc2)c1Cc1ccccc1
- IC50 (IMR-32 [1]): 700 nM
- ED50 (Rattus norvegicus [5]): 30 µmol/kg
- IC50 (Adenosine kinase): 40 nM

Compound: Nc1cc(C#Cc2ccc(N3CCOCC3)nc2)ncn1
- IC50 (IMR-32 [1]): > 1000 nM
- IC50 (Adenosine kinase): 120 nM

Compound: Nc1ncnc(C#Cc2ccc(N3CCOCC3)nc2)c1CCCc1cccnc1
- IC50 (IMR-32 [1]): 94 nM
- IC50 (Adenosine kinase): 4 nM
- NA (Rattus norvegicus [3]): inactive

Compound: COc1ccc(CCCc2c(N)ncnc2C#Cc2ccc(N3CCOCC3)nc2)cc1
- IC50 (IMR-32 [1]): 198 nM
- ED50 (Rattus norvegicus [2]): > 30 µmol/kg
- ED50 (Rattus norvegicus [5]): 20 µmol/kg
- IC50 (Adenosine kinase): 3.5 nM

Compound: CN(Cc1ccc2ccccc2c1)c1c(N)ncnc1C#Cc1ccc(N2CCOCC2)nc1
- IC50 (IMR-32 [1]): 388 nM
- IC50 (Adenosine kinase): 246 nM

Compound: Nc1ncnc(C#Cc2ccc(N3CCOCC3)nc2)c1CCCCc1ccccc1
- IC50 (IMR-32 [4]): > 1000 nM
- IC50 (Adenosine kinase): 45 nM

Compound: Nc1ncnc(C#Cc2ccc(N3CCOCC3)nc2)c1CCc1ccccc1
- IC50 (IMR-32 [4]): 220 nM
- IC50 (Adenosine kinase): 4.5 nM

Compound: CN(Cc1ccc(Cl)c(Cl)c1)c1c(N)ncnc1C#Cc1ccc(N2CCOCC2)nc1
- IC50 (IMR-32 [4]): 345 nM
- IC50 (Adenosine kinase): 200 nM
